Assays:
Format in all cases: functional
Conditions in all cases: read-out: GI
Fusarium oxysporum [1] = assay: Growth inhibition of Fusarium oxysporum at 100 ppm after 96 hr by poisoned food technique
Outline: (§1)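 Poisoned food technique in vitro: test compound mixed into Czapek's agar at 1000, 100 or 10 ppm, then Fusarium oxysporum or Penicillium citrinum grown on the medium. Growth inhibition was scored following previously described methods.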

Fusarium oxysporum [2] = assay: Growth inhibition of Fusarium oxysporum at 1000 ppm after 96 hr by poisoned food technique; outline: as §1
Penicillium citrinum [3] = assay: Growth inhibition of Penicillium citrinum at 10 ppm after 96 hr by poisoned food technique; outline: as §1
Penicillium citrinum [4] = assay: Growth inhibition of Penicillium citrinum at 100 ppm after 96 hr by poisoned food technique; outline: as §1
Penicillium citrinum [5] = assay: Growth inhibition of Penicillium citrinum at 1000 ppm after 96 hr by poisoned food technique; outline: as §1
Fusarium oxysporum [6] = assay: Growth inhibition of Fusarium oxysporum at 10 ppm after 96 hr by poisoned food technique; outline: as §1

Row | SMILES | inhibition of growth at 100 ppm (Fusarium oxysporum [1]) | inhibition of growth at 1000 ppm (Fusarium oxysporum [2]) | inhibition of growth at 10 ppm (Penicillium citrinum [3]) | inhibition of growth at 100 ppm (Penicillium citrinum [4]) | inhibition of growth at 1000 ppm (Penicillium citrinum [5]) | inhibition of growth at 10 ppm (Fusarium oxysporum [6])
1 | Oc1ccccc1/C=N/c1ccc(CCc2ccc(/N=C/c3ccccc3O)cc2)cc1 | 53% | 62% | 23% | 33% | 50% | 25%
2 | O=C1CS[C@@H](c2ccc(Cl)cc2)N1c1ccc(CCc2ccc(N3C(=O)CS[C@H]3c3ccc(Cl)cc3)cc2)cc1 | 43% | 82% | 8% | 33% | 87% | 15%
3 | COc1ccc(/C=N/c2ccc(CCc3ccc(/N=C/c4ccc(OC)cc4)cc3)cc2)cc1 | 36% | 46% | 21% | 44% | 58% | 29%
4 | COc1ccc(/C=N/c2ccc(CCc3ccc(/N=C/c4ccc(OC)c(OC)c4)cc3)cc2)cc1OC | 43% | 55% | 19% | 27% | 42% | 31%
5 | COc1cc([C@@H]2SCC(=O)N2c2ccc(CCc3ccc(N4C(=O)CS[C@H]4c4ccc(O)c(OC)c4)cc3)cc2)ccc1O | 65% | 78% | 38% | 56% | 73% | 40%
6 | C[C@@H]1S[C@@H](c2ccc(Cl)cc2)N(c2ccc(CCc3ccc(N4C(=O)[C@H](C)S[C@H]4c4ccc(Cl)cc4)cc3)cc2)C1=O | 65% | 75% | 30% | 42% | 68% | 40%
7 | O=C1CS[C@@H](c2ccccc2O)N1c1ccc(CCc2ccc(N3C(=O)CS[C@H]3c3ccccc3O)cc2)cc1 | 50% | 61% | 25% | 40% | 67% | 39%
8 | C[C@@H]1S[C@@H](c2ccccc2)N(c2ccc(CCc3ccc(N4C(=O)[C@H](C)S[C@H]4c4ccccc4)cc3)cc2)C1=O | 81% | 100% | 53% | 79% | 100% | 59%
9 | COc1ccc([C@@H]2SCC(=O)N2c2ccc(CCc3ccc(N4C(=O)CS[C@H]4c4ccc(OC)cc4)cc3)cc2)cc1 | 50% | 61% | 17% | 32% | 46% | 24%
10 | Clc1ccc(/C=N/c2ccc(CCc3ccc(/N=C/c4ccc(Cl)cc4)cc3)cc2)cc1 | 47% | 83% | 15% | 30% | 88% | 20%
11 | O=C1CS[C@@H](c2ccccc2)N1c1ccc(CCc2ccc(N3C(=O)CS[C@H]3c3ccccc3)cc2)cc1 | 30% | 55% | 10% | 20% | 51% | 12%
12 | COc1ccc([C@@H]2SCC(=O)N2c2ccc(CCc3ccc(N4C(=O)CS[C@H]4c4ccc(OC)c(OC)c4)cc3)cc2)cc1OC | 26% | 38% | 26% | 50% | 67% | 24%
13 | C[C@@H]1S[C@@H](c2ccccc2O)N(c2ccc(CCc3ccc(N4C(=O)[C@H](C)S[C@H]4c4ccccc4O)cc3)cc2)C1=O | 71% | 88% | 37% | 65% | 78% | 30%
14 | COc1ccc([C@@H]2S[C@@H](C)C(=O)N2c2ccc(CCc3ccc(N4C(=O)[C@H](C)S[C@H]4c4ccc(OC)cc4)cc3)cc2)cc1 | 62% | 85% | 45% | 69% | 88% | 41%
15 | COc1cc(/C=N/c2ccc(CCc3ccc(/N=C/c4ccc(O)c(OC)c4)cc3)cc2)ccc1O | 47% | 51% | 37% | 45% | 57% | 48%
16 | C(=N\c1ccc(CCc2ccc(/N=C/c3ccccc3)cc2)cc1)/c1ccccc1 | 24% | 50% | 13% | 20% | 56% | 9%
17 | COc1cc([C@@H]2S[C@@H](C)C(=O)N2c2ccc(CCc3ccc(N4C(=O)[C@H](C)S[C@H]4c4ccc(O)c(OC)c4)cc3)cc2)ccc1O | 85% | 91% | 45% | 58% | 87% | 76%
18 | COc1ccc([C@@H]2S[C@@H](C)C(=O)N2c2ccc(CCc3ccc(N4C(=O)[C@H](C)S[C@H]4c4ccc(OC)c(OC)c4)cc3)cc2)cc1OC | 58% | 71% | 46% | 55% | 63% | 51%

From ChEMBL document CHEMBL3045462, “Synthesis and fungicidal activity of novel 4,4'-bis(2' '-aryl-5' '-methyl/unsubstituted-4' '-oxo-thiazolidin-3' '-yl) bibenzyl” (2003)
